Experimental data from different studies.
Compare with care: the assays were run in different laboratories. ≈ marks a conversion by molar mass, not a printed value.
Organism: Candida albicans
Effect on: microbial growth

C[C@@H]1[C@H](O)[C@@H](C)/C=C/C=C/C=C/C=C/C=C/C=C/C=C/[C@H](O[C@@H]2O[C@H](C)[C@@H](O)[C@H](N)[C@@H]2O)C[C@@H]2O[C@](O)(C[C@@H](O)C[C@@H](O)[C@H](O)CC[C@@H](O)C[C@@H](O)CC(=O)O[C@H]1C)C[C@H](O)[C@H]2C(=O)O  MIC (broth dilution; ATCC60193; 24 h): 2 µg/mL (≈ 2.16 µM)
Cc1c(C(N)=S)c(N)n(N)c(=O)c1C#N  inhibition zone (well diffusion; ATCC10231; 500 µg/mL): 19 mm
Cc1nn(-c2ccccc2)c2c1C(c1ccc(Cl)cc1)N(C(=O)c1ccncc1)N2 (centres unmarked)  MIC (MTCC183): 0.25 µg/mL (≈ 0.601 µM)
CC(=O)N1CCN(c2ccc(OCC3COC(Cn4ccnc4)(c4ccc(Cl)cc4Cl)O3)cc2)CC1 (centres unmarked)  inhibition zone (well diffusion; ATCC10231; 500 µg/mL): 24 mm
Cc1nn(-c2ccccc2)c2c1C(c1cncs1)N(C(=O)c1ccncc1)N2 (centres unmarked)  MIC (MTCC183): > 100 µg/mL
OC(Cn1cncn1)(Cn1cncn1)c1ccc(F)cc1F  MIC (broth dilution; SC5314): 0.25 µg/mL (≈ 0.816 µM)
Cc1nn(-c2ccccc2)c2c1C(c1ccc(O)cc1)N(C(=O)c1ccncc1)N2 (centres unmarked)  MIC (MTCC183): 64 µg/mL (≈ 161 µM)
Cc1c(C(N)=O)c(N)n(N)c(=O)c1C#N  inhibition zone (well diffusion; ATCC10231; 500 µg/mL): 12 mm
O=C(C=Cc1ccc(O)c(O)c1)OCCc1ccccc1  MIC (broth dilution; SC5314): 8 µg/mL (≈ 28.1 µM)
OC(Cn1cncn1)(Cn1cncn1)c1ccc(F)cc1F  MIC50 (broth dilution; SC5314; 48 h): 0.8 µM (≈ 0.245 µg/mL)
O=C(C=Cc1ccc(O)c(O)c1)Oc1cccc2cccnc12  MIC (broth dilution; SC5314): 16 µg/mL (≈ 52.1 µM)
Cc1nn(-c2ccccc2)c2c1C(c1c[nH]c3ccccc13)N(C(=O)c1ccncc1)N2 (centres unmarked)  MIC (MTCC183): 32 µg/mL (≈ 76.1 µM)
N#Cc1c(-c2ccc(Cl)cc2Cl)c(C(N)=S)c(N)n(N)c1=O  inhibition zone (well diffusion; ATCC10231; 500 µg/mL): 13 mm
CC(C)NCC(COc1cccc2ccccc12)OC(=O)C=Cc1ccc(O)c(O)c1 (centres unmarked)  MIC (broth dilution; SC5314): 16 µg/mL (≈ 38 µM)
N#Cc1c(-c2ccc(OCc3ccccc3)cc2)c(C(N)=S)c(N)n(N)c1=O  inhibition zone (well diffusion; ATCC10231; 500 µg/mL): 10 mm
O=C(C=Cc1ccc(O)c(O)c1)Oc1ccccc1  MIC (broth dilution; SC5314): 32 µg/mL (≈ 125 µM)
COc1ccc(C2c3c(C)nn(-c4ccccc4)c3NN2C(=O)c2ccncc2)cc1 (centres unmarked)  MIC (MTCC183): 16 µg/mL (≈ 38.9 µM)
